From the array DNA melting data of Ke et al. (doi:10.1101/2024.01.08.574731)

Tests used:
[1] = melting temperature; fluorescence melt of hairpins on a sequencing array, two-state fit, raised by 9.35 °C to match UV melts; conditions: sodium 0.088 M
Procedure, shortened: (§1)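 In 50 mM Na-HEPES pH 8.0 containing 25 mM NaCl, hairpins from the library on a sequenced MiSeq flow cell were imaged for Cy3 fluorescence at 2.5 °C steps up to 60 °C, with Cy3 and quencher oligos annealed. After normalisation to pre-quench Cy3 and to control constructs, two-state fits with bootstrapping gave melting temperature and folding enthalpy. Four replicates were combined by inverse-variance weighting, and fitted temperatures were shifted up by 9.35 °C to match UV melts.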

[2] = folding enthalpy; higher = less favourable; fluorescence melt of hairpins on a sequencing array, two-state fit; conditions: sodium 0.088 M
Procedure, shortened: as §1

| Sequence | Tm [1] | folding enthalpy [2] |
| --- | --- | --- |
| GAACTCCGAAAGGACTTC (((.(((....))).))) | 29.7 °C | -19.5 kcal/mol |
| GTTCATGAAAATGAAC ((((((....)))))) | 52 °C | -33 kcal/mol |
| GAGAGCGAAAGCTGACTC ((((((....)))..))) | 32.3 °C | -13.3 kcal/mol |
| GATCCTACTAAGGATC ((((((....)))))) | 52.5 °C | -35.1 kcal/mol |
| GATCATGTCTATGATC ((((((....)))))) | 53.1 °C | -38.9 kcal/mol |
| GATTTAGGAAACTAAGTC ((.((((....)))).)) | 29.6 °C | -8.37 kcal/mol |
| GCGGACGGAAACGTTCGC (((.(((....))).))) | 64.2 °C | -44.9 kcal/mol |
| GTAATTCGAAAGAACTAC (((.(((....))).))) | 30 °C | -14.6 kcal/mol |
| GATCCCTTTCGGGATC ((((((....)))))) | 60.1 °C | -48.2 kcal/mol |
| GCCAAGCGAAAGCTGCGC ((..(((....)))..)) | 51.6 °C | -20.8 kcal/mol |
| GAGCACGGAAACGTACTC (((.(((....))).))) | 45.4 °C | -32.9 kcal/mol |
| GCGTTATACGC ((((...)))) | 61.3 °C | -20.4 kcal/mol |
| GATTACGGAAACGTGATC (((.(((....))).))) | 45.9 °C | -37.1 kcal/mol |
| GCGTAGCGAAAGCTTAGC ((..(((....)))..)) | 51.5 °C | -14.6 kcal/mol |
| GAGGCGACGAAAGTCCTC (((..(((....)))))) | 38.1 °C | -12.6 kcal/mol |
| GCTTTACGAAAGTAGAGC (((.(((....))).))) | 49.4 °C | -38.9 kcal/mol |
| GAGTAAGGAAACTTGCTC (((.(((....))).))) | 40.3 °C | -27.8 kcal/mol |
| GCGCAGCGAAAGCACCGC (((..((....))..))) | 45.2 °C | -8.24 kcal/mol |
| GAGAACGAAAGTTTGCTC ((((((....)))..))) | 28.6 °C | -16.8 kcal/mol |
| GGTAGCGGAAACGCTGCC ((.((((....)))).)) | 62.5 °C | -37.9 kcal/mol |
| GTCGACGAAAGTCATGAC ((((((....)))..))) | 40.7 °C | -15.6 kcal/mol |
| GAGTTGGAAACAACTC ((((((....)))))) | 57.3 °C | -34.6 kcal/mol |
| GATCTGTGGGCAGATC ((((((....)))))) | 54.3 °C | -49.7 kcal/mol |

| Sequence | Tm [1] | folding enthalpy [2] |
| --- | --- | --- |
| GTCACACGAAAGTGCGAC (((.(((....))).))) | 55.6 °C | -35.4 kcal/mol |
| GCAACGCGAAAGCTCTGC (((..((....))..))) | 34.6 °C | -9.33 kcal/mol |
| GATCGGCATCCGATC ((((((...)))))) | 55.3 °C | -40.1 kcal/mol |
| GTACGCGGAAACGCGCAC ((.((((....)))).)) | 52.9 °C | -14 kcal/mol |
| CGCGGACGATTCCGCG ((((((....)))))) | 69 °C | -29.1 kcal/mol |
| GGGACCGAAAGGTCTCCC ((((((....)))..))) | 51.9 °C | -11.7 kcal/mol |
| GCACTGCGAAAGCAACGC ((..(((....)))..)) | 36.2 °C | -14.2 kcal/mol |
| GCGCACGAAAGTGCCCGC ((((((....)))..))) | 47 °C | -12 kcal/mol |
| GATCCTTGCAGGATC ((((((...)))))) | 57.9 °C | -33.7 kcal/mol |
| GCCCTGCGAAAGCGAGGC (((..((....))..))) | 54.2 °C | -11.5 kcal/mol |
| GCTACAGGAAACTATAGC ((((.((....)).)))) | 31.7 °C | -12.1 kcal/mol |
| GATCTTTAGAAAGATC ((((((....)))))) | 40.6 °C | -31.1 kcal/mol |
| GCATGACCGAAAGGTTGC (((..(((....)))))) | 41.5 °C | -18.6 kcal/mol |
| GCTAAGGCGAAAGCCAGC (((..(((....)))))) | 48.6 °C | -16 kcal/mol |
| GATCCCTGTAGGGATC ((((((....)))))) | 65.8 °C | -41.1 kcal/mol |
| GCTCATGCGAAAGCAAGC (((..(((....)))))) | 35 °C | -10.8 kcal/mol |
| GCCACCGGAAACAGCGGC (((.(.(....).).))) | 32.5 °C | -16.9 kcal/mol |
| GCGCACCGAAAGGTCGC (((.(((....)))))) | 67 °C | -25.7 kcal/mol |
| GAAATGGAAACATTTC ((((((....)))))) | 46.7 °C | -30.2 kcal/mol |
| GTTTCCCGAAAGGGTAAC (((.(((....))).))) | 47.9 °C | -22.5 kcal/mol |
| GGTCTTCGAAAGAAACC (((.(((....)))))) | 32.9 °C | -18.4 kcal/mol |
| GGACATGGAAACGTGTTC (.(((.(....).))).) | 35 °C | -23.8 kcal/mol |
| GTTTATCGAAAGATGAAC (((.(((....))).))) | 43.6 °C | -31.2 kcal/mol |

| Sequence | Tm [1] | folding enthalpy [2] |
| --- | --- | --- |
| GCCACACGAAAGTGAGGC (((.(((....))).))) | 66.2 °C | -35.8 kcal/mol |
| GGCCGTCGAAAGACTGCC (((.(((....))).))) | 56.8 °C | -42.8 kcal/mol |
| GGGTCCGGAAACGAACCC ((((.((....)).)))) | 49 °C | -31.9 kcal/mol |
| GTACCCGAAAGGGTTTAC ((((((....)))..))) | 33 °C | -8.12 kcal/mol |
| GACCGTGGAAACGTGGTC ((((..(....)..)))) | 45.5 °C | -23.6 kcal/mol |
| GCGGCGCGAAAGCGTGGC ((..(((....)))..)) | 62 °C | -20.7 kcal/mol |
| GATTACGGAAACGTAGTC ((.((((....)))).)) | 38 °C | -25 kcal/mol |
| GTAGGCGAAAGCCGCTAC ((((((....)))..))) | 43.4 °C | -8.76 kcal/mol |
| GACGGGGGAAACCCCACC (..((((....))))..) | 30.3 °C | -7.44 kcal/mol |
| GGTTACGAAAGTACGACC ((((((....)))..))) | 31.4 °C | -14.9 kcal/mol |
| GATCACTTCTGTGATC ((((((....)))))) | 58.9 °C | -38.4 kcal/mol |
| GATTAACGAAAGTTGATC (((.(((....))).))) | 44 °C | -35.2 kcal/mol |
| GCCGCGCGAAAGCCTGGC (((..((....))..))) | 53.8 °C | -17.5 kcal/mol |
| GCCCGAGGAAACTCGAGC ((.((((....)))).)) | 48.4 °C | -31 kcal/mol |
| GACGAAGGAAACTCCGTC ((((.((....)).)))) | 37.7 °C | -26.2 kcal/mol |
| GTTCGTGGAAACGCGAAC (((((.(....).))))) | 55.3 °C | -41.3 kcal/mol |
| GCAACGCGAAAGCCTTGC ((((.((....)).)))) | 47.9 °C | -21.5 kcal/mol |
| GTGGAACGAAAGTTCAC (((.(((....)))))) | 44.9 °C | -11.2 kcal/mol |
| GATCACGTATGTGATC ((((((....)))))) | 68.2 °C | -38.5 kcal/mol |
| GATCACCCTGTGATC ((((((...)))))) | 59.3 °C | -42.3 kcal/mol |
| GGAATCGGAAACGATTTC (.(((((....))))).) | 47.9 °C | -33.3 kcal/mol |
| GATCCAGTTTGGATC ((((((...)))))) | 52.6 °C | -32.4 kcal/mol |
| GATCGGGGAAACTCGATC (((((.(....).))))) | 51.2 °C | -33.1 kcal/mol |

| Sequence | Tm [1] | folding enthalpy [2] |
| --- | --- | --- |
| GCAGGCGGAAACGCCTAC (.(((((....))))).) | 43.9 °C | -9.53 kcal/mol |
| GTGGTTGGAAACAATCAC (((.(((....))).))) | 47.7 °C | -36.6 kcal/mol |
| GATCCAGTAATGGATC ((((((....)))))) | 58.7 °C | -34.2 kcal/mol |
| GTTGCGGGAAACCACAAC ((((.((....)).)))) | 46.1 °C | -38.2 kcal/mol |
| GGAGCGACGAAAGTCTCC (((..(((....)))))) | 36.6 °C | -13.9 kcal/mol |
| GATCACTCGGTGATC ((((((...)))))) | 58.9 °C | -37.8 kcal/mol |
| GGATGCGAAAGCACTCC ((((((....))).))) | 49.6 °C | -29 kcal/mol |
| GGTGAAGAAATTCACC ((((((....)))))) | 52.6 °C | -32.5 kcal/mol |
| GATCACCGAAAGGTCATC (((.(((....))).))) | 32.5 °C | -16.8 kcal/mol |
| GACGCGGGAAACCGCGCC (.(((((....))))).) | 55 °C | -11.8 kcal/mol |
| GATCGGTATGCCGATC ((((((....)))))) | 62.1 °C | -41.9 kcal/mol |
| GTCACCGGAAACGGCGAC (((.(((....))).))) | 54.5 °C | -40.6 kcal/mol |
| CGATCGAAAGATCG (((((....))))) | 59.9 °C | -30.4 kcal/mol |
| GATCACAGGCGTGATC ((((((....)))))) | 57.3 °C | -36 kcal/mol |
| GGAACCACGAAAGTGTCC (((..(((....)))))) | 28.1 °C | -11.2 kcal/mol |
| GTGGGACGAAAGTCACAC (((.(((....))).))) | 68.9 °C | -29.6 kcal/mol |
| GTAGTCGCGAAAGCGTAC (((..(((....)))))) | 32.9 °C | -8.28 kcal/mol |
| GAGCTAGGAAACCAGCTC (((((.(....).))))) | 46.3 °C | -39.1 kcal/mol |
| GATAACGGAAACGTTACC (.(((((....))))).) | 34 °C | -16.5 kcal/mol |
| GCTTGGGCGAAAGCCAGC (((..(((....)))))) | 48.6 °C | -12.9 kcal/mol |
| GAGATTGGAAACGATCTC (((((.(....).))))) | 44.2 °C | -36.1 kcal/mol |
| GATCATTTGTATGATC ((((((....)))))) | 47.4 °C | -36 kcal/mol |
| GTTAGGCGAAAGCCAAAC (((.(((....))).))) | 50.3 °C | -15.9 kcal/mol |
